Here are results for 13 compounds from PubChem BioAssay.

Test [1] in a line: inhibitors of TNFa-induced NFkB p65 translocation, primary screen, imaging, HUVEC, MLSMR starter and 10KST1 sets (AID 438;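 active = inhibition above 20% together with a positive visual image hit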;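 note: compound added about 3h40 before a 20 min TNFalpha stimulation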;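 for inhibition: signal is the nuclear over cytoplasmic p65 intensity ratio per well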). The settings on record: HUVEC TNFa-induced p65 nuclear translocation; cell count: measured here: nuclei count (cytotoxicity indicator), at 2.08 µM; inhibition: at 2 µM, stronger effect = higher value, 0% TNFa-plus-vehicle, 100% no-TNFa wells.
Test [2] is described as follows: inhibitors of mutant huntingtin aggregation, primary screen, imaging, exon1htt(103Q)mCFP cells, high-content imaging (AID 483).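 For nuclei count: percent of the per-plate median nuclei count of sample wells.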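 Note: compound exposure lasted 3 days before fixation.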 The settings on record: exon1htt(103Q)mCFP cell line, aggregate imaging, at 2 µM; inhibition of aggregation: stronger effect = higher value; nuclei count: measured here: cell count, toxicity.
Test [3] in a line: inhibitors of E-selectin induction by TNFa, primary screen, imaging, HUVEC, immunofluorescence, MLSMR starter and 10KST1 sets (AID 487;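 active = visually confirmed hit in the image check and inhibition above 20%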;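 for inhibition: signal is fraction of cell area covered by stained E-selectin grains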;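 for nuclei count: 100% = median nuclei count of all wells on the same plate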). The settings on record: HUVEC TNFalpha-induced E-selectin immunofluorescence imaging, at 2 µM; inhibition: stronger effect = higher value; nuclei count: measured here: cell number, toxicity.
Test [4] has as its target Voltage-gated potassium channel subunit beta-2 (Rattus norvegicus) (UniProt P62483). In words: KvBeta enzyme negative modulators, primary screen, biochemical, NADPH fluorescence (AID 622;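 active = fluorescence slope higher than the sample average by over 3 SD, cut at about -0.22 in these data, passing the limit was not always enough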;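 note: slope of raw intensity against log time taken from 70 to 1610 s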). The settings on record: recombinant KvBeta, 4-cyanobenzaldehyde reduction, at 10 µM, stronger effect = higher value.
Test [5] shares this target. Kind of test: KvBeta positive modulators, primary screen, biochemical, NADPH fluorescence (AID 623;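 active = NADPH fluorescence slope more negative than the mean of all samples by about 3 SD, 99.7% confidence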;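 note: fluorescence intensity change per second fitted from 20 to 320 s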). The following applies: Recombinant KvBeta, NADPH fluorescence decrease slope, 10 min; at 10 µM; stronger effect = lower value.
Test [6] deals with Alpha-2C adrenergic receptor (Homo sapiens) (UniProt P18825). In words: modulators of alpha2C/GIRK thallium flux, primary screen, cell-based, HEK293 alpha2C/GIRK1/2 (AID 624;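 active = fluorescence slope after compound addition differing from the mean of all screened samples at 99.7% confidence, in either direction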;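 note: slope of fluorescence ratio to pre-addition baseline per second over 15 to 24 s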). The settings on record: thallium flux BTC fluorescence, at 10 µM, actives lie on both sides.
A short description of test [7]: inhibitors of Sendai virus-induced IRF3 signaling, primary screen, TLR/RLR signaling modifier project, cell-based, Sendai virus stimulus, luciferase, 10K MLSCN set (AID 602276;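 active = inhibition at or above 50% at 10 µM; inactive = inhibition below 50%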;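 note: firefly luciferase from ISG56 promoter only with Renilla not read in this screen; 0% = Sendai virus plus DMSO and 100% = medium plus DMSO without virus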). The settings on record: HEK293 RL24 IRF3 luciferase reporter, at 10 µM, stronger effect = higher value. For orientation: Reporter assays use an easily measured gene product as a stand-in for the process of interest.

Test [8] can be described thus: inhibitors of poly I:C-induced TLR3 signaling, primary screen, cell-based, poly I:C stimulus, luciferase, 10K MLSCN set (AID 602277;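 active = inhibition of the reporter signal at or above 50%; inactive = inhibition below 50%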). The settings on record: HEK293-TLR3 RL24 IRF3 luciferase reporter, at 10 µM, stronger effect = higher value.
Test [9] is described as follows: inhibitors of larval lipid processing in zebrafish, primary screen, whole organism, PED6 fluorescence, gall bladder and intestine (AID 686;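 active = a full or partial loss of lipid-probe fluorescence in the fish gall bladder, intestine or both, judged by eye; inactive = no fluorescence loss, or compound toxic to the fish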;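 note: larvae 5 to 7 days old with five fish per well; signal comes from phospholipase A2 cleavage of quenched PED6 carried via bile; overnight exposure to compound and PED6 before scoring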). The settings on record: Zebrafish larvae PED6 lipid processing, fluorescence scoring; screened at 20 µM (by protocol). The method in brief:
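Doses: 20 µM single dose. Test system: live zebrafish larvae aged 5-7 days, whole organism. Quantity: five larvae per well. Measured by: By-eye fluorescence microscopy. Reagent: ingested quenched lipid PED6 at 100 nM. Read-out: visual per-well fluorescence inhibition score. Times: overnight exposure of larvae to compound plus PED6.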

The structures appear in SMILES notation. Calls of active or inactive are those of the source.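 Rule for the calls, unless noted: active = visual image review flags a hit and inhibition of aggregation exceeds 20%; inconclusive = visual hit but inhibition at or below 20%; inactive = no hit on visual image review.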

Sequence of Alpha-2C adrenergic receptor (Homo sapiens) (P18825 whole entry, looked up): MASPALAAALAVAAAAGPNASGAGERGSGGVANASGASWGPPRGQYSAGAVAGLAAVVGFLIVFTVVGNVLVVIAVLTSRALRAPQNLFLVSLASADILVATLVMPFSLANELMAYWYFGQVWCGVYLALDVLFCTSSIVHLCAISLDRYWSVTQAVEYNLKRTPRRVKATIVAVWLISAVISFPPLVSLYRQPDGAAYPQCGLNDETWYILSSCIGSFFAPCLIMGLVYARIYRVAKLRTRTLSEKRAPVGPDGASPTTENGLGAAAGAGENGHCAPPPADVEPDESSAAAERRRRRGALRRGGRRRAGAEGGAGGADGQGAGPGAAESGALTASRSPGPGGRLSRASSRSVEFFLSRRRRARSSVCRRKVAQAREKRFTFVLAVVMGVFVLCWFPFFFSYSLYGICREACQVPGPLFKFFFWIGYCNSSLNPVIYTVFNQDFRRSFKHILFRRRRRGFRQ
Sequence of Voltage-gated potassium channel subunit beta-2 (Rattus norvegicus) (P62483 whole entry, looked up): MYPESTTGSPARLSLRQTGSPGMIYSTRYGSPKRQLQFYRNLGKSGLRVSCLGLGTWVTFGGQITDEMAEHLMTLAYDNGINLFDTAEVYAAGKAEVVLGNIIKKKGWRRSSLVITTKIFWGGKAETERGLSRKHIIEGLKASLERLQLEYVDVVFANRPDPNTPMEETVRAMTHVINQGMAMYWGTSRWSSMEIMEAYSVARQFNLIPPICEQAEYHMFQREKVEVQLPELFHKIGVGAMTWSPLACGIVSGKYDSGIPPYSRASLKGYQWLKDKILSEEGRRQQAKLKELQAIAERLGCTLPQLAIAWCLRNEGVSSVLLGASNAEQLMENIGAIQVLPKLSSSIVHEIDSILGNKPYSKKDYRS

The term inhibition denotes the relative decrease from the control value, in per cent. Take `O=C(c1ccc(Cl)cc1)N1CCCOC1`: the cell count in test [1] was 784. The inhibition in test [1] is -9.7% (inactive); in [3], -84.3% (inactive); in [7], 10.5% (inactive); in test [8], 18.6% (inactive). The inhibition of aggregation in test [2] is -49% (inactive). Also, the nuclei count in test [2] worked out at 99.2%; in [3] it was 111%. For the same compound, the fluorescence slope in test [4] is -0.32 (inactive). Moreover, the NADPH fluorescence slope in test [5] is -4.9e-05 (inactive). Further, in test [6], the slope is 0.00521 (inactive).
On to `CC(=O)Nc1ccccc1OCC(=O)c1cc(C)n(Cc2cccs2)c1C`, for which the cell count in test [1] was 425. Further, the inhibition is -2% (inactive) in [1], -54.1% (inactive) in test [3], 49.5% (inactive) in test [7] and -26.5% (inactive) in test [8]. The inhibition of aggregation in [2] is -13.7% (inactive). Further, the nuclei count stood at 45.4% in test [2] and 107% in [3]. The fluorescence slope in test [4] is -0.475 (inactive). Besides, the NADPH fluorescence slope in test [5] was -4.2e-05 (inactive). Further, the slope in [6] was 0.00662 (inactive). In test [9], the outcome was “inactive; toxic”.
Take `O=C(COC(=O)CCOc1ccccc1)Nc1ccc(Cl)cn1`: the cell count in test [1] amounted to 723. The inhibition in test [1] was 5.7% (inactive); in test [3] it was 35.5% (inactive); in [7] it was 5.25% (inactive); in test [8], 8.02% (inactive). Further, the inhibition of aggregation in test [2] is -12.2% (inactive). The figures for the nuclei count in [2] and in test [3] were 101% and 88.1%, respectively. In addition, in [4], the fluorescence slope was -0.489 (inactive). For the same compound, the NADPH fluorescence slope in [5] was -1.8e-05 (inactive). For the same compound, the slope in test [6] is 0.00492 (inactive). The compound was classed as inactive in [9].
On to `CN(CC(=O)N1CCCCC1)S(=O)(=O)c1cccc2cccnc12`, for which the cell count in test [1] is 792. Besides, the inhibition is 4.3% (inactive) in test [1], -53.1% (inactive) in test [3], 3.62% (inactive) in test [7] and 25.4% (inactive) in test [8]. The inhibition of aggregation in test [2] was 9.7% (inactive). Besides, the nuclei count in test [2] came to 112%; in [3], 124%. The fluorescence slope in [4] is -0.531 (inactive). For the same compound, the NADPH fluorescence slope in test [5] is -1e-05 (inactive). Moreover, the slope in test [6] is 0.00551 (inactive).
For `O=P(CCNCc1ccco1)(c1ccccc1)c1ccccc1`, in [1], the cell count is 322. Moreover, the inhibition is 9.5% (inactive) in test [1], 1.5% (inactive) in [3], 139% (active) in test [7] and 91.3% (active) in test [8]. Also, in [2], the inhibition of aggregation was -14.2% (inactive). Further, the nuclei count in test [2] turned out to be 107%; in test [3], 112%. Further, the fluorescence slope in [4] was -0.382 (inactive). For the same compound, the NADPH fluorescence slope in [5] is -2.4e-05 (inactive). Moreover, the slope in [6] was 0.00716 (inactive). Besides, the compound was called inactive in test [9].
Regarding `Cn1c(SCC(=O)c2ccc(-c3ccccc3)cc2)nnc1-c1ccco1`, in [1], the cell count stood at 248. The inhibition in test [1] is 4.3% (inactive); in test [3] it was -7.1% (inactive); in [7], 3.76% (inactive); in test [8], 1.41% (inactive). Further, the inhibition of aggregation in test [2] is 5.3% (inactive). Besides, the nuclei count in test [2] amounted to 67.6%; in test [3] it was 118%. For the same compound, the fluorescence slope in test [4] is -0.516 (inactive). In addition, in [5], the NADPH fluorescence slope is -5.4e-05 (inactive). The slope in [6] was 0.0027 (inactive).
For the compound `O=C1c2ccccc2NC(c2cccc(F)c2)N1Cc1ccco1` (configuration not stated), the cell count in test [1] is 586. The inhibition in test [1] was -32.4% (inactive); in test [3] it was -0.5% (inactive); in test [7], 16.4% (inactive); in test [8], 17.8% (inactive). The inhibition of aggregation in test [2] is 10.2% (inactive). The nuclei count in [2] worked out at 106%; in test [3], 107%. For the same compound, in test [4], the fluorescence slope is -0.308 (inactive). For the same compound, the NADPH fluorescence slope in test [5] is -2.7e-05 (inactive). Further, in [6], the slope was 0.00344 (inactive). Besides, in test [9], the result was inactive.
On to `O=C(NCCCN1CCN(Cc2ccccc2)CC1)C1CCN(c2nnc(-n3cccc3)s2)CC1`, for which the cell count in [1] is 336. For the same compound, the inhibition is -11.8% (inactive) in test [1], -119% (inactive) in test [3], -19.7% (inactive) in test [7] and -72% (inactive) in test [8]. In addition, in test [2], the inhibition of aggregation was -22.5% (inactive). Besides, the nuclei count was determined as 103% in test [2] and 126% in [3]. In [4], the fluorescence slope was -0.393 (inactive). Further, in test [5], the NADPH fluorescence slope is -5e-05 (inactive). Besides, in [6], the slope is 0.00457 (inactive). For the same compound, the compound was classed as inactive in test [9].
Consider `COc1ccc(NC(=O)c2ccco2)cc1NC(=O)c1cccs1`, for which, in test [1], the cell count was 400. Further, the inhibition was 3.8% (inactive) in test [1], 13.8% (inactive) in test [3], -10.6% (inactive) in [7] and -14.2% (inactive) in test [8]. In addition, the inhibition of aggregation in [2] was 4.3% (inactive). Besides, the nuclei count in [2] is 95.9%; in test [3], 92.8%. Besides, the fluorescence slope in test [4] was -0.421 (inactive). The NADPH fluorescence slope in test [5] was 2.6e-05 (inactive). Also, the slope in [6] was 0.00585 (inactive).
In the case of `CCCCCCn1c(CN2CCN(Cc3ccccc3)CC2)nc2c1c(=O)n(C)c(=O)n2C`, the cell count in test [1] was determined as 255. For the same compound, the inhibition in test [1] is -15.1% (inactive); in test [3], 24.2% (inactive); in test [7] it was 23% (inactive); in [8], 17.3% (inactive). In addition, in test [2], the inhibition of aggregation is 9.8% (inactive). Also, the nuclei count in [2] was 84.1%; in test [3], 64%. Further, the fluorescence slope in test [4] is -0.43 (inactive). The NADPH fluorescence slope in [5] is -5.6e-05 (inactive). In addition, the slope in [6] was 0.00491 (inactive). Also, the outcome in test [9] was inactive.
With `Cc1ccc(-n2c(C)cc3c2CCCC3=O)cc1`, the cell count in test [1] was 313. Further, the inhibition is 2.4% (inactive) in test [1], -29.8% (inactive) in test [3], 5.45% (inactive) in test [7] and 8.48% (inactive) in [8]. Further, in test [2], the inhibition of aggregation was -9.3% (inactive). In addition, the nuclei count was 88.9% in test [2] and 118% in test [3]. The fluorescence slope in test [4] is -0.366 (inactive). In test [5], the NADPH fluorescence slope is -7.7e-05 (inactive). Also, the slope in test [6] is 0.00516 (inactive). The compound was classed as inactive in [9].
In the case of `COc1ccc2cc(C(c3nnnn3C(C)(C)C)N3CCc4ccccc4C3)c(=O)[nH]c2c1` (configuration not stated), the cell count in [1] was 311. The inhibition in test [1] was 11.9% (inactive); in test [3], 1% (inactive); in test [7], 24.2% (inactive); in test [8], 44.5% (inactive). In test [2], the inhibition of aggregation was 5.3% (inactive). In addition, the nuclei count in test [2] came out at 100%; in [3], 94.4%. In addition, in test [4], the fluorescence slope is -0.347 (inactive). Further, the NADPH fluorescence slope in test [5] is -5.8e-05 (inactive). The slope in test [6] is 0.00475 (inactive). In [9], the compound was called inactive.
As to `Cc1cc(NC(=O)CSc2nc3c(c(-c4cccnc4)c2C#N)CCC3)no1`, the cell count in test [1] stood at 595. The inhibition is -2.9% (inactive) in test [1], 15.2% (inactive) in test [3], 0.978% (inactive) in test [7] and -3.11% (inactive) in [8]. Further, the inhibition of aggregation in test [2] is 0.1% (inactive). Moreover, the nuclei count in [2] came to 96.3%; in test [3], 88.6%. In addition, the fluorescence slope in test [4] is -0.337 (inactive). Further, the NADPH fluorescence slope in test [5] is -6.5e-05 (inactive). Also, the slope in test [6] is 0.00719 (inactive). Besides, the call in [9] was inactive.
